Laboratory results published in ChEMBL document CHEMBL4699638, “A Multipronged Approach Establishes Covalent Modification of β-Tubulin as the Mode of Action of Benzamide Anti-cancer Toxins” (J Med Chem, 2020).
Activity calls are given as the source filed them. The rule behind the calls is not given here.

Experiments:
[1] = (§1) Anticancer activity against mouse 319N1 cells assessed as reduction in cell viability measured after 72 hrs by celltiter-glo assay; assay type: functional, cell-based; conditions: 319N1, 72 h
Summary of the method: (§2)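 Cells seeded in duplicate at 10,000 per well in DMEM with 5% FBS and incubated overnight. Compounds were then added as a 10-point dose response. After 72 h, viability was read by CellTiter-Glo luminescence, with the reagent diluted 1:1 in PBS/1% Triton-X. Values were normalized to DMSO-treated cells and IC50 was derived from curve fitting.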

[2] = target: Tubulin beta-5 chain (Mus musculus) (UniProt P99024); assay: Binding affinity to beta5-tubulin in mouse 518T2 cells measured after 1.5 hrs by LC-MS/MS analysis; assay type: cell-based
Sequence of Tubulin beta-5 chain (Mus musculus) (P99024 whole entry, the tested form may be a part): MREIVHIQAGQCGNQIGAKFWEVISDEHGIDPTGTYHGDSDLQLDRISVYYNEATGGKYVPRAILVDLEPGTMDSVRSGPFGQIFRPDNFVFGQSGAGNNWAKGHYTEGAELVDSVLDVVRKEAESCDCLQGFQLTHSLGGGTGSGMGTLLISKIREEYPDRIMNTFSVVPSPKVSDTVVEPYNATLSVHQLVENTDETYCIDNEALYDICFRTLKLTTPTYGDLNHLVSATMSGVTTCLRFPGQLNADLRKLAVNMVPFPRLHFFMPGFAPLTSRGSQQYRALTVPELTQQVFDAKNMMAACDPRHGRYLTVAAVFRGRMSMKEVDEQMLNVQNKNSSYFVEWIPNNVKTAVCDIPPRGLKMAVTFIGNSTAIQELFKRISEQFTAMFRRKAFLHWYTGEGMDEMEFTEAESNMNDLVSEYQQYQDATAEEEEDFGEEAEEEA
Summary of the method: (§3)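 518T2 cells were grown at large scale (100 mg protein per condition) and treated with covalent or non-covalent alkyne probe. Lysates were clicked to 100 μM diazo biotin azide, acetone-precipitated, resolubilized in 4% SDS/PBS, and captured on streptavidin beads for 1 h at 25 °C. Eluates were run on silver-stained SDS-PAGE or analyzed by nano-LC-MS/MS (Orbitrap, HCD). Peptide abundance was normalized to the non-covalent probe sample.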

518T2 [3] = assay: Binding affinity to beta-tubulin in mouse 518T2 cells at 0.05 to 50 uM measured after 1.5 hrs using Alexa Fluor 532 dye by copper-mediated click reaction based SDS PAGE analysis; assay type: cell-based; conditions: dose microM 0.05-50, time 1.5 hrs
Summary of the method: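 518T2 cells were plated at 1 million per well in DMEM with 5% FBS. The next day, alkyne probe in DMSO was added at 50 nM to 50 μM for 1.5 h at 37 °C in 5% CO2. Cells were washed, lysed in 1% SDS buffer (50 mM HEPES pH 7.4, 10 mM KCl, 2 mM MgCl2, benzonase), click-reacted with Alexa Fluor 532 azide and resolved by SDS-PAGE fluorescence.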

518T2 [4] = assay: Binding affinity to beta-tubulin in mouse 518T2 cells measured after 1.5 hrs using diazo biotin azide dye by silver staining based based SDS PAGE analysis; assay type: cell-based; summary of the method: as §3
[5] = target: Tubulin beta-5 chain (Mus musculus) (UniProt P99024); assay: Binding affinity to beta5-tubulin (217 to 241 residues) in mouse 518T2 cells measured after 1.5 hrs by LC-MS/MS analysis; assay type: cell-based; summary of the method: as §3
518T2 [6] = assay: Binding affinity to beta-tubulin in mouse 518T2 cells at 0.1 to 50 uM measured after 1.5 hrs using Alexa Fluor 532 dye by copper-mediated click reaction based SDS PAGE analysis; assay type: cell-based; conditions: dose microM 0.1-50, time 1.5 hrs
Summary of the method: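 Competition assay in 518T2 cells (1 million per well, DMEM with 5% FBS). Test analogs in DMSO were dispensed first at 100 nM to 50 μM and the cells plated onto them. The next day, alkyne probe (5 μM) was added for 1.5 h at 37 °C. Lysis was in 1% SDS HEPES buffer, followed by a click reaction with fluorescent azide, SDS-PAGE, and EC50 from displacement of the p50 band.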

319N1 = assay: as §1; assay type: functional, cell-based; summary of the method: as §2
[7] = target: Tubulin beta-3 chain (Homo sapiens) (UniProt Q13509); assay: Binding affinity to recombinant human C-terminal His-tagged beta3-tubulin expressed in insect cells assessed as reduction in microtubule growth by measuring microtubule growth rate at 10 uM measured up to 30 mins by microscopic analysis (reference value: 0.83 micrometer/min); conditions: time min <=30
Sequence of Tubulin beta-3 chain (Homo sapiens) (Q13509 whole entry): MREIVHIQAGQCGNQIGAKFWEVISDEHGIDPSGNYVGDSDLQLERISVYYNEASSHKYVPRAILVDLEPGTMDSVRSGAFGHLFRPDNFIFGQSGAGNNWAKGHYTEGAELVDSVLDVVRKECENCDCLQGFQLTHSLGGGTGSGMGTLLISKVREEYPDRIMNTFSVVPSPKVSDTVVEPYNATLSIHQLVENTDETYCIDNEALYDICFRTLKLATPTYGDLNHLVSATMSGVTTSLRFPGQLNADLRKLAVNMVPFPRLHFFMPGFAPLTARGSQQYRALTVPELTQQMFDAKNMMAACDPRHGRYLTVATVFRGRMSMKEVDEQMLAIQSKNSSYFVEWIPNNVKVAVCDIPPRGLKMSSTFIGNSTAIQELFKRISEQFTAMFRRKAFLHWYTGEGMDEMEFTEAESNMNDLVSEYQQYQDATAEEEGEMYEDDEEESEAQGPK
Summary of the method: (§4)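 Human αβ-tubulin (TUBA1B plus TUBB3 with cleavable C-terminal His-tag) was expressed in Tni insect cells. It was purified by Ni-affinity, TEV cleavage and anion exchange, then kept in BRB80 with 50 μM GTP. Growth was measured by DIC time-lapse at 30 °C on GMPCPP seeds in 144 mM PIPES pH 6.9 buffer with 1 mM GTP and 4% DMSO, over about 30 min. Compound was tested at 1, 5 and 10 μM; growth rates were measured per microtubule over two trials.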

[8] = target: Tubulin beta-3 chain (Homo sapiens) (UniProt Q13509); assay: Binding affinity to recombinant human C-terminal His-tagged beta3-tubulin expressed in insect cells assessed as reduction in microtubule growth measured up to 30 mins by microscopic analysis; conditions: dose microM 1-10, time min <=30; summary of the method: as §4
[9] = target: Tubulin beta-3 chain (Homo sapiens) (UniProt Q13509); assay: Binding affinity to recombinant human C-terminal His-tagged beta3-tubulin expressed in insect cells assessed as reduction in microtubule growth by measuring microtubule growth rate at 1 uM measured up to 30 mins by microscopic analysis (reference value: 0.83 micrometer/min); conditions: time min <=30; summary of the method: as §4
Bos taurus = species on record: Bos taurus; assay: Binding affinity to bovine brain beta-tubulin assessed as reduction in microtubule growth at 0.5 uM measured up to 30 mins by microscopic analysis; assay type: tissue-based; conditions: time min <=30
Summary of the method: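 Microtubule growth from brain tubulin was imaged by time-lapse DIC microscopy at 30 °C on biotinylated GMPCPP seeds bound to neutravidin coverslips. Frames were taken every 50 ms and averaged in batches of 30; recordings ran about 30 min. Growth rates were quantified per microtubule.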

518T2 [10] = assay: Binding affinity to beta-tubulin in mouse 518T2 cells measured after 1.5 hrs using Alexa Fluor 532 dye by copper-mediated click reaction based SDS PAGE analysis; assay type: cell-based
Summary of the method: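 Competition format in 518T2 murine SCLC cells, 1 million per well in DMEM with 5% FBS. Analogs in DMSO (100 nM to 50 μM) were dispensed first and cells plated onto them. Next day alkyne probe 24 (5 μM) was added for 1.5 h at 37 °C, 5% CO2. EC50 was taken from displacement of the 50 kDa band.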

[11] = Anticancer activity against mouse 319N1 clone C cells assessed as reduction in cell viability measured after 72 hrs by celltiter-glo assay; assay type: functional, cell-based; conditions: 319N1, 72 h; summary of the method: as §2

Structure (SMILES)	IC50 [1]	beta-tubulin binding (probe competition, active/inactive) (518T2 [6])	also measured
C#CCOc1cccc(N2CCN(C(=O)c3ccc(Cl)c([N+](=O)[O-])c3)CC2)c1	1190 nM		Activity [2]: Active; Activity (518T2 [3]): Active; Activity (518T2 [4]): Active; Activity [5]: Active
CC[C@]1(O)C[C@H]2CN(CCc3c([nH]c4ccccc34)[C@@](C(=O)OC)(c3cc4c(cc3OC)N(C=O)[C@H]3[C@@](O)(C(=O)OC)[C@H](OC(C)=O)[C@]5(CC)C=CCN6CC[C@]43[C@@H]65)C2)C1		inactive	
O=C(c1ccc(Cl)c([N+](=O)[O-])c1)N1CCN(c2cc(Cl)ccc2Cl)CC1	458 nM		
O=C(c1cccc([N+](=O)[O-])c1)N1CCN(c2ccccc2)CC1			Activity (319N1): inactive
Cc1ccc(C)c(N2CCN(C(=O)c3ccc(Cl)c([N+](=O)[O-])c3)CC2)c1	1040 nM		
O=C(c1ccc(Cl)c([N+](=O)[O-])c1)N1CCN(c2ccc(F)cc2F)CC1	24700 nM		
COc1cccc(N2CCN(C(=O)c3ccc(Cl)c([N+](=O)[O-])c3)CC2)c1	1560 nM	Active	
N#Cc1cccc(N2CCN(C(=O)c3ccc(Cl)c([N+](=O)[O-])c3)CC2)c1	593 nM		
Cc1ccc(Cl)cc1N1CCN(C(=O)c2cc(Cl)cc([N+](=O)[O-])c2)CC1	4870 nM		
Cc1ccc(Cl)cc1N1CCN(C(=O)c2ccc(F)c([N+](=O)[O-])c2)CC1		Active	
O=C(c1ccc(Cl)c([N+](=O)[O-])c1)N1CCN(c2ccccc2Cl)CC1	2950 nM	Active	
COc1cc(OC)cc(N2CCN(C(=O)c3ccc(C=O)c([N+](=O)[O-])c3)CC2)c1	127 nM		Activity [7]: 0.31 um/min; Activity [8]: Dose-dependent effect; Activity [9]: 0.67 um/min; Activity (Bos taurus): Active
C#CCOc1cccc(N2CCN(C(=O)c3ccc(C)c([N+](=O)[O-])c3)CC2)c1	13000 nM		Activity (518T2 [3]): inactive; Activity (518T2 [4]): inactive
O=C(c1ccc(Cl)cc1)N1CCN(c2ccccc2)CC1			Activity (319N1): inactive
COC(=O)c1c(C)oc2ccc(NS(=O)(=O)c3ccc(Cl)c([N+](=O)[O-])c3)cc12	2800 nM		inhibition (518T2 [10]): Dose-dependent effect; IC50 [11]: 7570 nM
Cc1ccc(Cl)cc1N1CCN(C(=O)c2ccc(I)c([N+](=O)[O-])c2)CC1		Active	
